In PubChem BioAssay:
Activity calls are given as the source filed them.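 How the source made its calls, unless noted: active means inhibition at or above 50% at 10 µM; inactive means inhibition below 50%.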

Legend:
[1] = inhibitors of TNFa-induced NFkB p65 translocation, primary screen, imaging, HUVEC, MLSMR starter and 10KST1 sets (AID 438;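 active means inhibition above 20% together with a positive visual image hit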;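 further: compound added about 3h40 before a 20 min TNFalpha stimulation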;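 on inhibition: signal is the nuclear over cytoplasmic p65 intensity ratio per well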); conditions: HUVEC TNFa-induced p65 nuclear translocation; cell count: measured here: nuclei count (cytotoxicity indicator), at 2.08 µM; inhibition: at 2 µM, stronger effect = higher value, 0% TNFa-plus-vehicle, 100% no-TNFa wells
[2] = inhibitors of mutant huntingtin aggregation, primary screen, imaging, exon1htt(103Q)mCFP cells, high-content imaging (AID 483;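 active means visual image review flags a hit and inhibition of aggregation exceeds 20%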;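 further: compound exposure lasted 3 days before fixation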;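 on nuclei count: percent of the per-plate median nuclei count of sample wells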); conditions: exon1htt(103Q)mCFP cell line, aggregate imaging, at 2 µM; inhibition of aggregation: stronger effect = higher value; nuclei count: measured here: cell count, toxicity
[3] = inhibitors of E-selectin induction by TNFa, primary screen, imaging, HUVEC, immunofluorescence, MLSMR starter and 10KST1 sets (AID 487;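 active means visually confirmed hit in the image check and inhibition above 20%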;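 on inhibition: signal is fraction of cell area covered by stained E-selectin grains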;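 on nuclei count: 100% = median nuclei count of all wells on the same plate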); conditions: HUVEC TNFalpha-induced E-selectin immunofluorescence imaging, at 2 µM; inhibition: stronger effect = higher value; nuclei count: measured here: cell number, toxicity
[4] = biological target: Voltage-gated potassium channel subunit beta-2 (Rattus norvegicus) (UniProt P62483); test: KvBeta enzyme negative modulators, primary screen, biochemical, NADPH fluorescence (AID 622;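 active means fluorescence slope higher than the sample average by over 3 SD, cut at about -0.22 in these data, passing the limit was not always enough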;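 further: slope of raw intensity against log time taken from 70 to 1610 s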); conditions: recombinant KvBeta, 4-cyanobenzaldehyde reduction, at 10 µM, stronger effect = higher value
Sequence of Voltage-gated potassium channel subunit beta-2 (Rattus norvegicus) (P62483 whole entry, looked up): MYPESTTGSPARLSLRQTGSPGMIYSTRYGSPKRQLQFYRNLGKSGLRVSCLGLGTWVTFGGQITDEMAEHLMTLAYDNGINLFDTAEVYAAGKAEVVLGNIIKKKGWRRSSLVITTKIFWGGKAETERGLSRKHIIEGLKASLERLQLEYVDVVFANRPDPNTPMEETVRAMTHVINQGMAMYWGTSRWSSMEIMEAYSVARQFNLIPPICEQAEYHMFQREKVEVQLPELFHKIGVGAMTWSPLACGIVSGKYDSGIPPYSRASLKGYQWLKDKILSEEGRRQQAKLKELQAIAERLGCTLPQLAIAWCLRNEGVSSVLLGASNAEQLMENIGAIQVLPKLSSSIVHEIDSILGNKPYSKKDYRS

[5] = biological target: Voltage-gated potassium channel subunit beta-2 (Rattus norvegicus) (UniProt P62483); test: KvBeta positive modulators, primary screen, biochemical, NADPH fluorescence (AID 623;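 active means NADPH fluorescence slope more negative than the mean of all samples by about 3 SD, 99.7% confidence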;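 further: fluorescence intensity change per second fitted from 20 to 320 s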); conditions: Recombinant KvBeta, NADPH fluorescence decrease slope, 10 min; at 10 µM; stronger effect = lower value
[6] = biological target: Muscarinic acetylcholine receptor M4 (Homo sapiens) (UniProt P08173); test: compounds altering M4/GIRK thallium flux, either direction, primary screen, M4 allosteric agonist project, cell-based, HEK293 M4/GIRK, BTC-AM (AID 625;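 active means fluorescence slope after compound addition differing from the mean of all tested samples at 99.7% confidence, mostly higher but some lower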;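 further: thallium influx through GIRK channels coupled to M4 in HEK293 cells with BTC-AM dye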); conditions: at 10 µM, actives lie on both sides
Sequence of Muscarinic acetylcholine receptor M4 (Homo sapiens) (P08173 whole entry, looked up): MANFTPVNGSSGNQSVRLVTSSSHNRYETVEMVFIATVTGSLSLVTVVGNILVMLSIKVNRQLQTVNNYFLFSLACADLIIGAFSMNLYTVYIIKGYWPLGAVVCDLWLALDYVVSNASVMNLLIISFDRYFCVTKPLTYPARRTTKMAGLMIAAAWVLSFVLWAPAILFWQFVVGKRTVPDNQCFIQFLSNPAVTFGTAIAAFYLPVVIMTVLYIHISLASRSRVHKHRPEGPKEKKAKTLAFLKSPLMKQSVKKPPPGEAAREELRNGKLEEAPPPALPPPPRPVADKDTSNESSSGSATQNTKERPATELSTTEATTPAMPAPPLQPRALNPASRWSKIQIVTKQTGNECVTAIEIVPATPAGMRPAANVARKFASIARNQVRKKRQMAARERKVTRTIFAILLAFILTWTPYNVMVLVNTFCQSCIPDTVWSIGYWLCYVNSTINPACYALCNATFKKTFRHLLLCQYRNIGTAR
Method in brief: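 Material: M4/GIRK1/GIRK2 stable HEK293 cell line. Medium: pH 7.3 thallium assay buffer. Dosing: single compound concentration, 10 µM final. Schedule: 1 h dye loading, 2 min kinetic read. Measured by: kinetic fluorescence with BTC-AM dye. Read-out: post-addition slope, 15–24 s, of baseline-normalized fluorescence. Benchmarks: carbachol and DMSO controls.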

[7] = inhibitors of Sendai virus-induced IRF3 signaling, primary screen, TLR/RLR signaling modifier project, cell-based, Sendai virus stimulus, luciferase, 10K MLSCN set (AID 602276); conditions: HEK293 RL24 IRF3 luciferase reporter, at 10 µM, stronger effect = higher value;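 further: firefly luciferase from ISG56 promoter only with Renilla not read in this screen; 0% = Sendai virus plus DMSO and 100% = medium plus DMSO without virus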
[8] = inhibitors of poly I:C-induced TLR3 signaling, primary screen, cell-based, poly I:C stimulus, luciferase, 10K MLSCN set (AID 602277;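 active means inhibition of the reporter signal at or above 50%; inactive means inhibition below 50%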); conditions: HEK293-TLR3 RL24 IRF3 luciferase reporter, at 10 µM, stronger effect = higher value

SMILES | cell count [1] | inhibition [1] | inhibition of aggregation [2] | nuclei count [2] [%] | inhibition [3] | nuclei count [3] [%] | fluorescence slope [4] | NADPH fluorescence slope [5] | fluorescence slope [6] | inhibition [7] | inhibition [8]
O=C(NCCN1CCOCC1)C1CC(=O)N(c2ccc(F)c(Cl)c2)C1 (centres undefined) | 353 | -4.7% (inactive) | 21.8% (inactive) | 76.2 | -63.7% (inactive) | 120 | -0.554 (inactive) | -3.9e-05 (inactive) | 0.00645 (inactive) | 10.9% (inactive) | 10.3% (inactive)
Cc1ccc(CCNC(=O)Cn2cccc2)cc1 | 349 | -4.8% (inactive) | -1.7% (inactive) | 105 | -38.9% (inactive) | 103 | -0.355 (inactive) | -5.5e-05 (inactive) | 0.00566 (inactive) | 12.9% (inactive) | -5.93% (inactive)
CCOC(=O)c1cc2sccc2n1CC(=O)Nc1ccc(OC)cc1OC | 550 | -28.2% (inactive) | 2.8% (inactive) | 96.6 | -22.6% (inactive) | 107 | -0.542 (inactive) | 5.3e-06 (inactive) | 0.00418 (inactive) | 19% (inactive) | 32.5% (inactive)
CCC(C)(C)n1nnnc1C(c1ccccc1OC)N1CCSCC1 (centres undefined) | 252 | -16.3% (inactive) | 6.6% (inactive) | 106 | 32.4% (inactive) | 53.7 | -0.555 (inactive) | -4.3e-05 (inactive) | 0.00476 (inactive) | 6.1% (inactive) | 23.7% (inactive)
Cc1nnc(SCC(=O)Nc2ccc3c(c2)OCCO3)n1CC1CCCO1 (centres undefined) | 662 | -5% (inactive) | -0.8% (inactive) | 105 | -39.4% (inactive) | 114 | -0.341 (inactive) | -5.6e-05 (inactive) | 0.00537 (inactive) | 14.8% (inactive) | 7.29% (inactive)
O=C(NC(NC1CCS(=O)(=O)C1)C(=O)c1cccs1)c1ccccc1 (centres undefined) | 269 | 3.9% (inactive) | 0.8% (inactive) | 101 | 12.8% (inactive) | 96.3 | -0.572 (inactive) | -2.1e-05 (inactive) | 0.00591 (inactive) | 7.41% (inactive) | 18.4% (inactive)
CC(=O)SCC(=O)N=c1sc2cc(F)ccc2n1C | 491 | 1.1% (inactive) | -2.8% (inactive) | 91.7 | 3.4% (inactive) | 104 | -0.493 (inactive) | 4.8e-06 (inactive) | 0.00565 (inactive) | 3.65% (inactive) | 2.45% (inactive)
Cc1nnc(SCCn2c(N3CC(C)CC(C)C3)nc3c2c(=O)n(C)c(=O)n3C)s1 (centres undefined) | 207 | 3.4% (inactive) | 10.1% (inactive) | 84.9 | 60.7% (active) | 81.2 | -0.598 (inactive) | -2.7e-05 (inactive) | 0.00478 (inactive) | 15.7% (inactive) | 21.2% (inactive)
O=C(c1ccco1)N1CCN(c2c(-c3ccccc3)c3cc(Cl)ccc3[nH]c2=O)CC1 | 603 | 2.1% (inactive) | -2.2% (inactive) | 119 | -72.2% (inactive) | 118 | -0.456 (inactive) | 2.5e-05 (inactive) | 0.00537 (inactive) | 24.2% (inactive) | 25.7% (inactive)
COc1cccc(-n2c(C)nc3c(cnn3-c3ccc(C)cc3)c2=O)c1 | 684 | -5% (inactive) | 2.3% (inactive) | 111 | -67.2% (inactive) | 118 | -0.577 (inactive) | 2.9e-06 (inactive) | 0.00597 (inactive) | -34.8% (inactive) | -67.9% (inactive)
Cc1nnc(C)c2c(C)n(-c3ccc(Br)cc3)c(C)c12 | 305 | 2.5% (inactive) | -3.9% (inactive) | 104 | -47.7% (inactive) | 111 | -0.497 (inactive) | -4.6e-05 (inactive) | 0.00472 (inactive) | 18% (inactive) | 27.9% (inactive)
CCCCCCNC(=O)Cc1c(O)c2ccccc2[nH]c1=O | 342 | 3.2% (inactive) | -12.8% (inactive) | 122 | 20.8% (inactive) | 103 | -0.354 (inactive) | -5.1e-05 (inactive) | 0.0051 (inactive) | 9.96% (inactive) | 16.8% (inactive)
COc1cccc2cc(C(=O)Nc3cccnc3N3CCOCC3)c(=O)oc12 | 348 | -10.5% (inactive) | -13.5% (inactive) | 48.9 | -32.3% (inactive) | 98.9 | -0.573 (inactive) | 1.5e-05 (inactive) | 0.00618 (inactive) | 10.7% (inactive) | 4.05% (inactive)
FC(F)(F)c1cc(-c2ccco2)nc(-n2nnc3ccccc32)n1 | 529 | -6.9% (inactive) | -8.6% (inactive) | 109 | -12% (inactive) | 101 | -0.562 (inactive) | 1.3e-05 (inactive) | 0.00724 (inactive) | 15.2% (inactive) | 22.4% (inactive)
